Residue numbers refer to the chain shown, from its start.
Assays:
Details in all cases: stereoisomer not certain
OR5K3 (Homo sapiens) = target: T1, OR5K3 (Homo sapiens) (UniProt A6NET4)
T1 sequence (whole entry): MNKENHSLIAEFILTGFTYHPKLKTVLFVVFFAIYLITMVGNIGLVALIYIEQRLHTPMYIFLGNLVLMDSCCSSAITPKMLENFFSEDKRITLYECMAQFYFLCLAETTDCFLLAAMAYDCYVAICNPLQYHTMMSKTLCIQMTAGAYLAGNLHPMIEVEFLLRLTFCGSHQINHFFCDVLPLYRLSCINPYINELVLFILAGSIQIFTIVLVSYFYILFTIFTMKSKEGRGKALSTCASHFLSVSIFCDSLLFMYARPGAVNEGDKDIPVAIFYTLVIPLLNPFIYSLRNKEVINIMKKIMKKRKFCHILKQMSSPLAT
Procedure, shortened: (§1)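 Values were gathered from published papers (main text and supplementary material), with extra details requested from the original authors when needed, and checked for typos and inconsistencies. Each receptor–molecule pair is called responsive (active) if the original authors judged the measured signal statistically different from baseline, and non-responsive (inactive) otherwise. Assay methods varied by source, often transient mammalian cell-line luciferase assays. Recorded details include cell line, G-protein, co-transfected protein and tags.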

OR5K4 (Homo sapiens) = target: T2, OR5K4 (Homo sapiens) (UniProt A6NMS3)
T2 sequence (whole entry): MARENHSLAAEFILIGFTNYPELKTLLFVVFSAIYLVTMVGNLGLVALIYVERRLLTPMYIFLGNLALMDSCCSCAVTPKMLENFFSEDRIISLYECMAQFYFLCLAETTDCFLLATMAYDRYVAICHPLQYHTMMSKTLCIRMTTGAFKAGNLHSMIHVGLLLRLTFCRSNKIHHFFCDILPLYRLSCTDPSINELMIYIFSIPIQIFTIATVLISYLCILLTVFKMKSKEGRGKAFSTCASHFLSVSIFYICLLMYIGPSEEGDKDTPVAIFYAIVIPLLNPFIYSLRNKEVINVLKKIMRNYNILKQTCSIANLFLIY
Procedure, shortened: as §1

OR5L1 (Homo sapiens) = target: T3, OR5L1 (Homo sapiens) (UniProt Q8NGL2)
T3 sequence (whole entry): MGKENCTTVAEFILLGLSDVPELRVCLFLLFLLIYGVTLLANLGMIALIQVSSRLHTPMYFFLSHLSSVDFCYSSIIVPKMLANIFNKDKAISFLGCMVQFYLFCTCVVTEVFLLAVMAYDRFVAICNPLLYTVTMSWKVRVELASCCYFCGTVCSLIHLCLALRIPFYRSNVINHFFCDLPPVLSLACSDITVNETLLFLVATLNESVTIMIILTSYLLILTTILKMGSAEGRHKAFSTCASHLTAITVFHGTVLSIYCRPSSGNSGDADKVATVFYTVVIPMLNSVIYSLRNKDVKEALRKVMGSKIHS
Procedure, shortened: as §1

OR5L2 (Homo sapiens) = target: T4, OR5L2 (Homo sapiens) (UniProt Q8NGL0)
T4 sequence (whole entry): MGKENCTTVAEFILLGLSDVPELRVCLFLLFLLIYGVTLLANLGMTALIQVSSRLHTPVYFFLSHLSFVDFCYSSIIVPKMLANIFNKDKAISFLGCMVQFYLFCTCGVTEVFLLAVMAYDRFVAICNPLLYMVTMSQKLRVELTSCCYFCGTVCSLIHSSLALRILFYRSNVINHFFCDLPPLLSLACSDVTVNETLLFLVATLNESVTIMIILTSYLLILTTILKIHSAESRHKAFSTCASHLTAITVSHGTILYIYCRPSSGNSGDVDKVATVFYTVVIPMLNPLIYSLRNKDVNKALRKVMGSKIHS
Procedure, shortened: as §1

OR5M1 (Homo sapiens) = target: T5, OR5M1 (Homo sapiens) (UniProt Q8NGP8)
T5 sequence (whole entry): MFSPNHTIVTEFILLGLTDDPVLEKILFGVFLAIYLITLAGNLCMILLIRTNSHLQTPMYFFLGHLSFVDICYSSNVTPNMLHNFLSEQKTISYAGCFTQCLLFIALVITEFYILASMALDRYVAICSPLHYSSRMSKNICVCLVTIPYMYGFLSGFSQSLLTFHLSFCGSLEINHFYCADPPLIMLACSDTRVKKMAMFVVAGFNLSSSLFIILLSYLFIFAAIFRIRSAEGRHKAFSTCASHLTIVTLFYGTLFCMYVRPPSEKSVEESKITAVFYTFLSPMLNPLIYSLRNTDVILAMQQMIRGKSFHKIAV
Procedure, shortened: as §1

OR5M1 T295R M301I = test system: T6, OR5M1 T295R M301I
T6 sequence (whole entry): T5 sequence (whole entry) with T295R, M301I
Procedure, shortened: as §1

OR5M10 (Homo sapiens) = target: T7, OR5M10 (Homo sapiens) (UniProt Q6IEU7)
T7 sequence (whole entry): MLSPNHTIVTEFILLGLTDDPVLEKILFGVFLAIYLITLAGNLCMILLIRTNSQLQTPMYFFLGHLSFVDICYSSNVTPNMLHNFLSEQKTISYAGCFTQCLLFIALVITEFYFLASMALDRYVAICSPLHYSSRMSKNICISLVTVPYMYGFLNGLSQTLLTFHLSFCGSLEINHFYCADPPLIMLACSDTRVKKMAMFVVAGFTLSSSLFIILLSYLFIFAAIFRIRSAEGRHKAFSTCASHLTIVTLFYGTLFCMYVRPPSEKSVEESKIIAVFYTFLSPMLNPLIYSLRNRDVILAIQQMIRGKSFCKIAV
Procedure, shortened: as §1

OR5M11 (Homo sapiens) = target: T8, OR5M11 (Homo sapiens) (UniProt Q96RB7)
T8 sequence (whole entry): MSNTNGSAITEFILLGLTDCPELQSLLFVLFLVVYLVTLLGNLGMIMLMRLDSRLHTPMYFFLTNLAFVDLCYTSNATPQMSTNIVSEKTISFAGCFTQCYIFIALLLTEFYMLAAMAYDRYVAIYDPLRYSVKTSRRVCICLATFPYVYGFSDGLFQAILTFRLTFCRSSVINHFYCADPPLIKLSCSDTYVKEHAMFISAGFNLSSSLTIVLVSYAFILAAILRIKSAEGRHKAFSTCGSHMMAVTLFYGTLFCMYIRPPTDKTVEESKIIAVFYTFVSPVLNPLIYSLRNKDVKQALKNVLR
Procedure, shortened: as §1

OR5M3 (Homo sapiens) = target: T9, OR5M3 (Homo sapiens) (UniProt Q8NGP4)
T9 sequence (whole entry): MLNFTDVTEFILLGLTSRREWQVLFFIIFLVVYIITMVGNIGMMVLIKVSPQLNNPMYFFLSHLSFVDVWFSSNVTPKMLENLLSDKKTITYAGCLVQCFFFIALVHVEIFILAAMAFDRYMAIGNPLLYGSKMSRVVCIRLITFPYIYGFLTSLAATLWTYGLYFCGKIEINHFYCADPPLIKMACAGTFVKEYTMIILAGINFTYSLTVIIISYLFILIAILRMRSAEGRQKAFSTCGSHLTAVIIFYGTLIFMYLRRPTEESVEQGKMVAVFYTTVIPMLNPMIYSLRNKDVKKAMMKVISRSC
Procedure, shortened: as §1

OR5M3 N3Y A156T = test system: T10, OR5M3 N3Y A156T
T10 sequence (whole entry): T9 sequence (whole entry) with N3Y, A156T
Procedure, shortened: as §1

Measured: odorant receptor agonist call

CCCCCCC=CCCC=O
inactive: all assays above

CC1CCc2nccnc21 (stereo not given)
inactive: OR5K3 (Homo sapiens) | OR5K4 (Homo sapiens)

CC(=O)c1nccnc1C
inactive: OR5K3 (Homo sapiens) | OR5K4 (Homo sapiens)

CCC(C)c1nccnc1OC (stereo not given)
inactive: OR5K3 (Homo sapiens) | OR5K4 (Homo sapiens) | OR5M3 (Homo sapiens)

CCc1nccnc1C(C)=O
inactive: OR5K3 (Homo sapiens) | OR5K4 (Homo sapiens)

COc1cnccn1
inactive: OR5K3 (Homo sapiens) | OR5K4 (Homo sapiens)

COc1nccnc1C(C)C
inactive: OR5K3 (Homo sapiens) | OR5K4 (Homo sapiens) | OR5M3 (Homo sapiens)

CC(CO)CS (stereo not given)
not listed: OR5M1 T295R M301I | OR5M3 N3Y A156T
inactive: all other assays above

CCc1nccnc1OC
inactive: OR5K3 (Homo sapiens) | OR5K4 (Homo sapiens)

CC(=O)c1c(C)c([N+](=O)[O-])c(C(C)(C)C)c([N+](=O)[O-])c1C
not listed: OR5L2 (Homo sapiens) | OR5M1 T295R M301I | OR5M3 N3Y A156T
inactive: all other assays above

CC1=C(O)C(=O)OC1C (stereo not given)
inactive: all assays above

CCCCCC(=O)C(C)C(C)=O (stereo not given)
not listed: OR5M1 T295R M301I | OR5M3 N3Y A156T
inactive: all other assays above

CCCCC(S)C(C)CO (stereo not given)
active: OR5M11 (Homo sapiens)
not listed: OR5M1 T295R M301I | OR5M3 N3Y A156T
inactive: all other assays above

Cc1cnc(C)cn1
inactive: OR5K3 (Homo sapiens) | OR5K4 (Homo sapiens)

COc1nccnc1CC(C)C
inactive: OR5K3 (Homo sapiens) | OR5K4 (Homo sapiens) | OR5M3 (Homo sapiens)

CC1=C(O)C(=O)C(C)O1 (stereo not given)
active: OR5M3 (Homo sapiens)
inactive: all other assays above

CCc1ncc(C)nc1CC
inactive: OR5K3 (Homo sapiens) | OR5K4 (Homo sapiens) | OR5M3 (Homo sapiens)
